Test results as given in ChEMBL document CHEMBL1811814, “Synthesis and evaluation of indole, pyrazole, chromone and pyrimidine based conjugates for tumor growth inhibitory activities--development of highly efficacious cytotoxic agents” (Eur J Med Chem, 2010).

Legend:
Type in all cases: functional
Parameters in all cases: scale not given: the % may be the effect or the level left
SF-539 = test: Growth inhibition of human SF539 cells assessed tumor cell growth at 10^-5 M
Procedure, shortened: (§1)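 NCI 60-human-tumor-cell-line panel screen. Each compound was tested at a single concentration of 10^-5 M, and percent growth of tumor cells was recorded for each cell line. Growth inhibition was expressed from these percent-growth values.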

CCRF-CEM = test: Growth inhibition of human CCRF-CEM cells assessed tumor cell growth at 10^-5 M; procedure, shortened: as §1
SW-620 = test: Growth inhibition of human SW620 cells assessed tumor cell growth at 10^-5 M
Procedure, shortened: (§2)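 Single-dose screen at 10^-5 M across the 60 human tumor cell line panel, run to NCI standards. The value is the percent growth of each cell line in the presence of compound. Compounds active at this dose moved on to five-concentration testing (10^-4 to 10^-8 M).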

HL-60(TB) = test: Growth inhibition of human HL-60(TB) cells assessed tumor cell growth at 10^-5 M
Procedure, shortened: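 HL-60(TB), part of the 60-line panel, tested at a single concentration of 10^-5 M. The read-out is percent tumor cell growth relative to untreated growth.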

SN12C = test: Growth inhibition of human SN12C cells assessed tumor cell growth at 10^-5 M; procedure, shortened: as §1
NCI-H23 = test: Growth inhibition of human NCI-H23 cells assessed tumor cell growth at 10^-5 M; procedure, shortened: as §1
EKVX = test: Growth inhibition of human EKVX cells assessed tumor cell growth at 10^-5 M; procedure, shortened: as §1
NCI-H322M = test: Growth inhibition of human NCI-H322M cells assessed tumor cell growth at 10^-5 M; procedure, shortened: as §1
HCT-15 = test: Growth inhibition of human HCT15 cells assessed tumor cell growth at 10^-5 M; procedure, shortened: as §1
MDA-MB-435 = test: Growth inhibition of human MDA-MB-435 cells assessed tumor cell growth at 10^-5 M; procedure, shortened: as §1
SNB-19 = test: Growth inhibition of human SNB19 cells assessed tumor cell growth at 10^-5 M; procedure, shortened: as §2
ACHN = test: Growth inhibition of human ACHN cells assessed tumor cell growth at 10^-5 M; procedure, shortened: as §1
SF-268 = test: Growth inhibition of human SF268 cells assessed tumor cell growth at 10^-5 M; procedure, shortened: as §1
HT-29 = test: Growth inhibition of human HT-29 cells assessed tumor cell growth at 10^-5 M; procedure, shortened: as §1
IGROV-1 = test: Growth inhibition of human IGROV1 cells assessed tumor cell growth at 10^-5 M; procedure, shortened: as §1
A549 = test: Growth inhibition of human A549 cells assessed tumor cell growth at 10^-5 M; procedure, shortened: as §1
TK-10 = test: Growth inhibition of human TK10 cells assessed tumor cell growth at 10^-5 M; procedure, shortened: as §2
M14 = test: Growth inhibition of human M14 cells assessed tumor cell growth at 10^-5 M; procedure, shortened: as §1
[1] = Growth inhibition of human Hs 578T cells assessed tumor cell growth at 10^-5 M; procedure, shortened: as §1
HCC 2998 = test: Growth inhibition of human HCC2998 cells assessed tumor cell growth at 10^-5 M; procedure, shortened: as §1
KM12 = test: Growth inhibition of human KM12 cells assessed tumor cell growth at 10^-5 M; procedure, shortened: as §1
COLO 205 = test: Growth inhibition of human COLO205 cells assessed tumor cell growth at 10^-5 M; procedure, shortened: as §1
BT-549 = test: Growth inhibition of human BT549 cells assessed tumor cell growth at 10^-5 M; procedure, shortened: as §1
PC-3 = test: Growth inhibition of human PC3 cells assessed tumor cell growth at 10^-5 M; procedure, shortened: as §1
SK-MEL-28 = test: Growth inhibition of human SK-MEL-28 cells assessed tumor cell growth at 10^-5 M; procedure, shortened: as §1
DU-145 = test: Growth inhibition of human DU145 cells assessed tumor cell growth at 10^-5 M; procedure, shortened: as §1
NCI-H522 = test: Growth inhibition of human NCI-H522 cells assessed tumor cell growth at 10^-5 M; procedure, shortened: as §1
NCI-H226 = test: Growth inhibition of human NCI-H226 cells assessed tumor cell growth at 10^-5 M; procedure, shortened: as §1
HCT-116 = test: Growth inhibition of human HCT116 cells assessed tumor cell growth at 10^-5 M; procedure, shortened: as §1
HOP-92 = test: Growth inhibition of human HOP92 cells assessed tumor cell growth at 10^-5 M; procedure, shortened: as §1
U-251 = test: Growth inhibition of human U251 cells assessed tumor cell growth at 10^-5 M; procedure, shortened: as §2
SF-295 = test: Growth inhibition of human SF295 cells assessed tumor cell growth at 10^-5 M; procedure, shortened: as §1
RXF 393 = test: Growth inhibition of human RXF393 cells assessed tumor cell growth at 10^-5 M; procedure, shortened: as §1
SK-MEL-2 = test: Growth inhibition of human SK-MEL-2 cells assessed tumor cell growth at 10^-5 M; procedure, shortened: as §1
MOLT-4 = test: Growth inhibition of human MOLT4 cells assessed tumor cell growth at 10^-5 M; procedure, shortened: as §1
LOX IMVI = test: Growth inhibition of human LOXIMVI cells assessed tumor cell growth at 10^-5 M; procedure, shortened: as §1
UACC-62 = test: Growth inhibition of human UACC62 cells assessed tumor cell growth at 10^-5 M; procedure, shortened: as §2
786-0 = test: Growth inhibition of human 786-0 cells assessed tumor cell growth at 10^-5 M; procedure, shortened: as §1
OVCAR-8 = test: Growth inhibition of human OVCAR8 cells assessed tumor cell growth at 10^-5 M; procedure, shortened: as §1
CAKI-1 = test: Growth inhibition of human Caki1 cells assessed tumor cell growth at 10^-5 M; procedure, shortened: as §1
MDA-MB-231 = test: Growth inhibition of human MDA-MB-231 cells assessed tumor cell growth at 10^-5 M; procedure, shortened: as §1
NCI/ADR-RES = test: Growth inhibition of human NCI/ADR-RES cells assessed tumor cell growth at 10^-5 M; procedure, shortened: as §1
HOP-62 = test: Growth inhibition of human HOP62 cells assessed tumor cell growth at 10^-5 M; procedure, shortened: as §1
Malme-3M = test: Growth inhibition of human MALME-3M cells assessed tumor cell growth at 10^-5 M; procedure, shortened: as §1
[2] = Growth inhibition of human […] cells assessed tumor cell growth at 10^-5 M; procedure, shortened: as §1
SK-MEL-5 = test: Growth inhibition of human SK-MEL-5 cells assessed tumor cell growth at 10^-5 M; procedure, shortened: as §1
T47D = test: Growth inhibition of human T47D cells assessed tumor cell growth at 10^-5 M; procedure, shortened: as §2
OVCAR-5 = test: Growth inhibition of human OVCAR5 cells assessed tumor cell growth at 10^-5 M; procedure, shortened: as §1
UACC-257 = test: Growth inhibition of human UACC257 cells assessed tumor cell growth at 10^-5 M; procedure, shortened: as §2
A498 = test: Growth inhibition of human A498 cells assessed tumor cell growth at 10^-5 M; procedure, shortened: as §1
OVCAR-3 = test: Growth inhibition of human OVCAR3 cells assessed tumor cell growth at 10^-5 M; procedure, shortened: as §1
UO-31 = test: Growth inhibition of human UO31 cells assessed tumor cell growth at 10^-5 M; procedure, shortened: as §2
SNB-75 = test: Growth inhibition of human SNB75 cells assessed tumor cell growth at 10^-5 M; procedure, shortened: as §2
NCI-H460 = test: Growth inhibition of human NCI-H460 cells assessed tumor cell growth at 10^-5 M; procedure, shortened: as §1
MDA-MB-468 = test: Growth inhibition of human MDA-MB-468 cells assessed tumor cell growth at 10^-5 M; procedure, shortened: as §1
SK-OV-3 = test: Growth inhibition of human SKOV3 cells assessed tumor cell growth at 10^-5 M; procedure, shortened: as §1
K562 = test: Growth inhibition of human K562 cells assessed tumor cell growth at 10^-5 M; procedure, shortened: as §1
OVCAR-4 = test: Growth inhibition of human OVCAR4 cells assessed tumor cell growth at 10^-5 M; procedure, shortened: as §1
MCF7 = test: Growth inhibition of human MCF7 cells assessed tumor cell growth at 10^-5 M; procedure, shortened: as §1

`Cc1ccc(S(=O)(=O)n2cc(/C=C3\C(=O)Nc4ccccc43)c3ccccc32)cc1` showed an Activity (SF-539) of 93.1%, an Activity (CCRF-CEM) of 95.6% and an Activity (SW-620) of 103%. It also gave an Activity (HL-60(TB)) of 100.6%, an Activity (SN12C) of 88.3% and an Activity (NCI-H23) of 89.8%. It also gave an Activity (EKVX) of 93.8%, an Activity (NCI-H322M) of 106.5% and an Activity (HCT-15) of 79.5%. It also gave an Activity (MDA-MB-435) of 93.2%, an Activity (SNB-19) of 85.2% and an Activity (ACHN) of 82.2%. For the same compound, the Activity (SF-268) was 88.4%, the Activity (HT-29) was 104.5% and the Activity (IGROV-1) was 73%. The Activity (A549) was 88.2%, the Activity (TK-10) was 117.8% and the Activity (M14) was 96%. For the same compound, the Activity [1] was 92.2%, the Activity (HCC 2998) was 98.6% and the Activity (KM12) was 97%. The Activity (COLO 205) was 54.4%, the Activity (BT-549) was 97.5% and the Activity (PC-3) was 92.8%. For the same compound, the Activity (SK-MEL-28) was 86.8%, the Activity (DU-145) was 101.5% and the Activity (NCI-H522) was 111.2%. It also gave an Activity (NCI-H226) of 86.3%, an Activity (HCT-116) of 92.5% and an Activity (HOP-92) of 67.4%. It also gave an Activity (U-251) of 86.4%, an Activity (SF-295) of 97.1% and an Activity (RXF 393) of 97.6%. For the same compound, the Activity (SK-MEL-2) was 86.6%, the Activity (MOLT-4) was 95.7% and the Activity (LOX IMVI) was 82.7%. The Activity (UACC-62) was 64%, the Activity (786-0) was 99.7% and the Activity (OVCAR-8) was 91.2%. It also gave an Activity (CAKI-1) of 53.7%, an Activity (MDA-MB-231) of 66.4% and an Activity (NCI/ADR-RES) of 92.1%. For the same compound, the Activity (HOP-62) was 98.5%, the Activity (Malme-3M) was 111% and the Activity [2] was 80.7%. It also gave an Activity (SK-MEL-5) of 84.9%, an Activity (T47D) of 77.3% and an Activity (OVCAR-5) of 87.3%. The Activity (UACC-257) was 84%, the Activity (A498) was 102% and the Activity (OVCAR-3) was 83.7%. It also gave an Activity (UO-31) of 60.9%, an Activity (SNB-75) of 73.4% and an Activity (NCI-H460) of 97.3%. It also gave an Activity (MDA-MB-468) of 117.2%, an Activity (SK-OV-3) of 99.1% and an Activity (K562) of 85%. For the same compound, the Activity (OVCAR-4) was 70.1% and the Activity (MCF7) was 56.6%.
